GPR7 antagonist = GPR7 receptor antagonists, primary screen, cell-based, fluorescence, single concentration; GPR7-expressing cells, fluorescence antagonist assay; inhibition, % at 4.4 µM; 290,000 tested, 1.1% active; AID 1861, 2009; in the data active means inhibition above about 16%, passing the limit was not always enough;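 further: cells stimulated with the agonist NPW; 0% = agonist with vehicle and 100% = vehicle without agonist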
Target sequence (P48145 whole entry, looked up): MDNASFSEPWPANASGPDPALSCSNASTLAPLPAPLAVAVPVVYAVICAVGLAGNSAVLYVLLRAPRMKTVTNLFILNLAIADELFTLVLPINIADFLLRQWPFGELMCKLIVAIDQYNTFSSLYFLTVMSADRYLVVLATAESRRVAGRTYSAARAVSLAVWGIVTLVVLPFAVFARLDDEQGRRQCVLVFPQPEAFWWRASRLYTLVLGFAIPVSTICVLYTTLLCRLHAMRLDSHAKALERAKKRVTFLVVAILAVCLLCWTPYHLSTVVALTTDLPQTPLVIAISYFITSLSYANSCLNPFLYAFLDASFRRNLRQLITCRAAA
OX1R antag-1 = OX1R (HCRTR1) antagonists, primary screen, fluorescence, CHO/OX1R cells, Fluo-8 calcium, orexin A; Orexin/Hypocretin receptor type 1 (Homo sapiens), O43613; Fluo-8 calcium fluorescence; inhibition, % at 5 µM; 330,000 tested, 0.43% active; AID 434989, 2010;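 active means inhibition above its plate's threshold, mean inhibition of all tested compounds on the plate plus 3 SD, cut at about 37% in these data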;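 further: 0% = orexin A challenge wells and 100% = SB-334867-A antagonist wells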
CHO parental Ca = ATP-evoked calcium signal inhibitors, parental CHO, primary screen, counter-screen for OX1R antagonist project, cell-based, fluorescence, Fluo-8 calcium dye; 330,000 tested, 0.63% active; AID 463079, 2010; inhibition, % at 5.6 µM; parental CHO-K1, ATP-induced calcium, Fluo-8 fluorescence;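 active means inhibition above that plate's mean sample inhibition plus 3 SD, cut at about 26% in these data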;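 further: 0% = ATP-challenged DMSO wells and 100% = DMSO wells without ATP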
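test system = CHO parental line | reagent = ATP stimulus | measured by = intracellular calcium via Fluo-8 no-wash fluorescent dye | control set = ATP and no-ATP DMSO wells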
TAAR1 antagonist = human TAAR1 antagonists, primary screen, Fluo-8 calcium fluorescence, CHO RD-HGA16 cells; AID 624466, 2012; 360,000 tested, 1.5% active; inhibition, % at 3 µM; Trace amine-associated receptor 1 (Homo sapiens), Q96RJ0; antagonist;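 active means inhibition above a per-plate cutoff, the mean inhibition of test compounds on that plate plus 3 SD, cut at about 49% in these data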;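 further: 0% = DMSO plus EC80 beta-PEA response and 100% = DMSO alone without agonist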
Target sequence (Q96RJ0 whole entry, looked up): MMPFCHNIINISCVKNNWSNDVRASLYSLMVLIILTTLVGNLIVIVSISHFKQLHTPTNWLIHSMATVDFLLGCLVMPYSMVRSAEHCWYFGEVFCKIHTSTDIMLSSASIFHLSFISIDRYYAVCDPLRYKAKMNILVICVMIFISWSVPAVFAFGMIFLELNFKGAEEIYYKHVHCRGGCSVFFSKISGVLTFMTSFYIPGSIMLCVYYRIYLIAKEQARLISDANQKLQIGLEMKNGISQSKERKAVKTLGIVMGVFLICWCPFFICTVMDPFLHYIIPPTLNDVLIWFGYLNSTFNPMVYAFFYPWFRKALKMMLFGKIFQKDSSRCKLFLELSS
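Material: CHO RD-HGA16 cells bearing hTAAR1; compound dosing: one-point dosing, 3 µM nominal final; schedule: dye loading 75 min at 37 °C, then 30 min room temperature; measured by: calcium fluorescence with Fluo-8; control set: vehicle and agonist controls; replication: n of 1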
TAAR1 agonist = human TAAR1 agonists, primary screen, Fluo-8 calcium fluorescence, CHO RD-HGA16 cells | Trace amine-associated receptor 1 (Homo sapiens), Q96RJ0 | vehicle wells 0%, saturating PEA agonist 100% | activation, % at 3 µM | 360,000 tested, 0.99% active;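 active means activation above the mean activation of all test compounds in the run plus 3 SD, cut at about 38% in these data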
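test system = CHO RD-HGA16 cells carrying human TAAR1 plus Gα16 | schedule = 17-24 h seeding, 75 min 37 °C dye, 30 min RT | compound dosing = 3 µM single concentration | control set = DMSO and PEA EC100 | replicates = n 1 | signal = Fluo-8 fluorescence, 5 s baseline then 140 s kinetic read | measure = percent activation vs PEA EC100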
OX1R antag-2 = antagonists of human orexin 1 receptor (OX1R); AID 485270, 2010; Orexin/Hypocretin receptor type 1 (Homo sapiens), O43613; 330,000 tested, 1.8% active; inhibition, % at 6.6 µM; OX1R-expressing cells, FRET antagonist read-out; in the data active means inhibition mostly above about 38%, no sharp cut-off; inactive means mostly below about 40%;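 further: 0% = agonist challenge alone and 100% = reference antagonist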
An asterisk follows results filed as active; · = no result shown. Shown are actives, neighbours in structure and some others; about 4.6% of the full set was active somewhere.

SMILES | GPR7 antagonist | OX1R antag-1 | CHO parental Ca | TAAR1 antagonist | TAAR1 agonist | OX1R antag-2
CC(C)(C)c1ccc(CN(Cc2ccco2)Cc2nnnn2C2CCCC2)cc1 | 6 | -22 | 48* | 29 | 2 | 12
O=C(O)c1cnn2c(C(F)(F)F)cc(-c3ccco3)nc12 | -5 | -4 | 1 | -3 | 2 | 49*
Cc1sc2nc3n(c(=O)c2c1C)CCCCC3 | -5 | -10 | -14 | -7 | -4 | 8
C=CCN(C(=O)c1csnn1)C(C(=O)NCc1ccccc1)c1cccs1 (centres undefined) | -14 | -18 | -17 | 1 | 0 | 22
Cc1nnc(N2C(=O)c3cccc4cccc(c34)C2=O)s1 | 1 | -5 | 9 | 2 | 6 | 59*
COC(=O)c1scc2c(=O)cc(C(F)(F)F)[nH]c12 | -8 | -14 | 0 | -2 | 22 | 22
COc1cc(NC(=O)NCCN2CCN(c3ccc(Cl)cc3)CC2)ccc1C | 15 | 17 | 14 | 36 | 48* | 1
Cc1ccccc1C(=O)Oc1ccc(-c2csnn2)cc1 | -4 | -3 | 5 | 22 | 1 | 20
CN(C)S(=O)(=O)c1ccc(Cl)c(NC(=O)COC(=O)c2cc(-c3ccccc3)nc3ccccc23)c1 | -7 | -3 | -5 | 52* | 4 | 11
O=C(NCc1ccco1)C(c1cccs1)N(C(=O)C1COc2ccccc2O1)c1cccc(O)c1 (centres undefined) | 9 | -5 | -22 | 16 | 6 | 29
O=C1c2ccccc2S(=O)(=O)c2cc(C(=O)N3CCN(c4c(Cl)cncc4Cl)CC3)ccc21 | · | -8 | -15 | 35 | 8 | 6
Cc1ccc(S(=O)(=O)N2[C@@H](c3ccc(C(C)(C)C)cc3)C(C(=O)O)=CC[C@H]2c2ccc(Cl)cc2)cc1 | · | 12 | 41* | 25 | 0 | 5
CC(C)c1c(C(=O)N/N=C/c2ccncc2)nnn1-c1nonc1N | 6 | -13 | 14 | 11 | 3 | 11
COc1ccc(OC)c(Nc2cc(C)c3ccccc3n2)c1 | 21 | -22 | -28 | 11 | -3 | 11
O=C(CSc1nc(=O)n(CCCN2CCOCC2)c2c1CCC2)Nc1ccc([N+](=O)[O-])cc1 | · | -25 | -24 | -10 | 1 | 24
COc1cc(OC)c(C(=O)O/N=C(\N)c2cccc(C)c2)cc1OC | -13 | -14 | -26 | 0 | 0 | 36*
C=CCn1c(SCC(=O)c2cc(C)n(C(C)COC)c2C)nc2sc(C)c(C)c2c1=O (centres undefined) | -7 | -6 | 36* | 24 | 10 | 10
O=C(CCC(=O)N1CCSc2ccccc21)Nc1cccc(F)c1 | -1 | -12 | -1 | 6 | 7 | -1
COc1cccc(-c2cnc3c(NC(C)=O)cc(-c4cccc(NS(C)(=O)=O)c4)cn23)c1 | · | · | · | 50* | 7 | ·
C[n+]1c2n(c3ccccc31)N=C(c1cc(C(C)(C)C)c(O)c(C(C)(C)C)c1)CS2 | 70* | -4 | 18 | -2 | 6 | 10
Cc1ccc(OCCNS(=O)(=O)c2ccc(N3CCCC3=O)cc2)cc1 | -7 | 18 | 16 | -1 | 4 | 26
CCOC(=O)c1c(C)[nH]c(C)c1C(=O)COC(=O)/C=C/c1ccccc1[N+](=O)[O-] | · | 27 | -18 | 33 | 5 | 35*
O=C(Cc1ccc(Cl)cc1)Nc1ccc(SC(F)F)cc1 | 0 | 4 | 18 | 55* | 3 | -2
COc1ccc(CCN2C(=O)COc3ccccc3C2C(=O)NCc2ccccc2)cc1OC (centres undefined) | · | · | · | 2 | -1 | ·
CC1CC(C)CN(C(=O)c2ccc3c(c2)N(Cc2ccccc2)CCS3)C1 (centres undefined) | -5 | -30 | 47* | · | · | 15
SMILES | GPR7 antagonist | OX1R antag-1 | CHO parental Ca | TAAR1 antagonist | TAAR1 agonist | OX1R antag-2
CCc1cc(OCCCCNCc2ccccc2)ccc1Cl | 1 | -14 | 0 | 25 | 42* | 9
Cc1ccccc1Cn1c(C)nc2ccccc21 | 8 | 13 | 41* | 13 | 3 | 64
CN1CCN(c2ccccc2NC(=O)c2ccc(-c3cccc([N+](=O)[O-])c3)o2)CC1 | -5 | -27 | -12 | 27 | 7 | 16
COCCN1CCN(C(=O)c2ccc3c(c2)S(=O)(=O)c2ccccc2C3=O)CC1 | · | -1 | -18 | -2 | 5 | 66*
CCN1C(=O)C(CC(=O)Nc2ccccc2Cl)N(NC(=O)c2cccc(F)c2)C1=S (centres undefined) | 0 | 9 | -6 | -2 | 5 | 75*
COc1cc2c(cc1NC(=O)COC(=O)[C@@H](NS(=O)(=O)c1ccccc1)C(C)C)oc1ccccc12 | -10 | 20 | -5 | 25 | 4 | 75*
CCOC1=C2[C@H](c3ccccc3)N(S(=O)(=O)c3ccc(C)cc3)C[C@H]2n2c(=O)n(-c3ccccc3)c(=O)n2C1 | · | · | · | -32 | 0 | ·
O=C(Nc1ccccc1N1CCOCC1)c1ccc([N+](=O)[O-])s1 | · | -32 | -19 | 8 | 3 | 31*
Cc1ccccc1-c1cc(C(=O)Nc2sc(C(=O)OC(C)C)c(C)c2C#N)c2ccccc2n1 | -14 | -11 | 1 | 25 | 16 | 45*
O=C1c2ccccc2C(=O)N1CN(C(=O)c1ccccc1)c1ccc(O)cc1 | -22 | -23 | -19 | -2 | -2 | 19
Cc1nc2ccc3[nH]snc3c2n1 | 0 | 5 | 4 | -1 | 6 | 52*
C=CCn1c(SCC(=O)Nc2ccc3c(c2)OCO3)nnc1-c1cc(Br)ccc1O | -15 | -15 | -23 | 17 | 10 | 65*
Cc1cc(C)c2sc(N(CCCN(C)C)C(=O)c3ccc(S(=O)(=O)N(C)C4CCCCC4)cc3)nc2c1 | · | -26 | -6 | 19 | 41* | 20
CCN(CC(=O)Nc1ccc(C#N)cc1)CC(=O)Nc1ccc2c(c1)OCCO2 | · | · | · | 2 | 1 | ·
O=C(C1CCCO1)N1CCN(C(=S)Nc2ccc(Cl)c(Cl)c2)CC1 (centres undefined) | 0 | -9 | 2 | 9 | 2 | 8
O=C(NC1CCCCCCC1)c1cccc(Cl)c1 | 2 | -33 | -23 | -9 | -2 | 3
C/C=C(\C)C(=O)OC1CC(C)(C)C[C@H]2C3=CC[C@@H]4[C@@]5(C)CCC(O[C@@H]6O[C@@H](C(=O)O)[C@@H](O)C(O[C@@H]7OC[C@H](O)[C@@H](O)[C@@H]7O[C@@H]7OC(CO)C(O)[C@@H](O)[C@@H]7O)C6O[C@@H]6OC(CO)C(O)C(O)C6O)[C@@](C)(CO)[C@@H]5CC[C@]4(C)[C@]3(C)CC(O)[C@@]12CO (some centres undefined) | · | 45 | 41* | 18 | 10 | 9
CCc1nc2c(OCCc3cccc(OC)c3)cccn2c1N(C)C(=O)c1cccs1 | · | · | · | -17 | 6 | ·
Cc1ccccc1-n1sc2cc(F)ccc2c1=O | -11 | 13 | 35* | 40 | 44* | 27
